Data: ChEMBL document CHEMBL1177761, “Click chemistry to probe Hsp90: Synthesis and evaluation of a series of triazole-containing novobiocin analogues” (Bioorg Med Chem Lett, 2010)
Values joined by “and” are separate entries in the source; they are usually repeats but may differ in a detail not shown here. Equal values may be shown once. Active and inactive are the calls of the source. The rule behind the calls is not given here.

What was measured:
MCF7 = experiment: Antiproliferative activity against human MCF7 cells expressing ER; assay type: functional, cell-based
Outline: (§1)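 Growth inhibition was measured in the listed cell lines. IC50 is the compound concentration that inhibits cellular growth by 50%. Values are mean ± standard error from at least two separate experiments, each run in triplicate.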

SK-BR-3 = experiment: Antiproliferative activity against human ER deficient SKBR3 cells over expressing HER2; assay type: functional, cell-based; outline: as §1
[1] = molecular target: MCF-7 and SKBr-3 cells (Homo sapiens); experiment: Antiproliferative activity against human MCF7 and SKBr3 cells
[2] = molecular target: T1, Heat shock protein HSP90 (Homo sapiens) (UniProt P07900+P08238); experiment: Inhibition of Hsp90 in human MCF7 cells assessed as Her2 degradation by Western blot analysis; assay type: cell-based
[3] = molecular target: T1, Heat shock protein HSP90 (Homo sapiens); experiment: Inhibition of Hsp90 in human MCF7 cells assessed as c-Raf degradation by Western blot analysis; assay type: cell-based

| IC50 (MCF7) [µM] | IC50 (SK-BR-3) [µM] | IC50 [1] | inhibition [2] | inhibition [3] | Structure (SMILES) |
| --- | --- | --- | --- | --- | --- |
| > 100 | > 100 |  |  |  | CC(=O)Oc1ccc2cc(-n3cc(-c4ccc(F)cc4F)nn3)c(=O)oc2c1C |
|  |  | 5.3 µM and 12.2 µM |  |  | CO[C@@H]1[C@@H](O)[C@@H](C)[C@H](Oc2ccc3cc(NC(=O)c4c[nH]c5ccccc45)c(=O)oc3c2C)OC1(C)C |
| 18.3 | 8.17 |  |  |  | CO[C@@H]1[C@@H](O)[C@@H](O)[C@H](Oc2ccc3cc(-n4cc(-c5c[nH]c6ccccc56)nn4)c(=O)oc3c2C)OC1(C)C |
| 38.3 | 42.5 |  |  |  | Cc1c(O)ccc2cc(-n3cc(-c4cc5ccccc5[nH]4)nn3)c(=O)oc12 |
| 33.7 | 33.9 |  |  |  | Cc1c(O)ccc2cc(-n3cc(/C=C/c4ccccc4)nn3)c(=O)oc12 |
| > 100 | > 100 |  | inactive |  | CC(=O)Oc1ccc2cc(-n3cc(-c4ccc(N(C)C)cc4)nn3)c(=O)oc2c1C |
| 33.5 | 34.2 |  |  |  | Cc1c(O)ccc2cc(-n3cc(-c4ccc(F)cc4F)nn3)c(=O)oc12 |
| 23.2 | > 100 |  |  |  | Cc1ccc(-c2cn(-c3cc4ccc(O)c(C)c4oc3=O)nn2)cc1 |
| 13.2 | 21.2 |  |  |  | COc1cccc(-c2cc(-c3cn(-c4cc5ccc(O[C@@H]6OC(C)(C)[C@H](OC)[C@@H](O)[C@H]6O)c(C)c5oc4=O)nn3)ccc2OC)c1 |
| > 100 | 90.8 |  |  |  | CC(=O)Oc1ccc2cc(-n3cc(-c4ccc(C)cc4)nn3)c(=O)oc2c1C |
| 28 | 44.9 |  |  |  | COc1cccc(-c2cc(-c3cn(-c4cc5ccc(O)c(C)c5oc4=O)nn3)ccc2OC)c1 |
| 28.5 | 65.1 |  |  |  | CC(=O)Oc1ccc2cc(-n3cc(/C=C/c4ccccc4)nn3)c(=O)oc2c1C |
| > 100 | > 100 |  |  |  | COc1ccc(-c2cn(-c3cc4ccc(OC(C)=O)c(C)c4oc3=O)nn2)cc1 |
| 481 | 475 |  |  |  | CO[C@@H]1[C@@H](OC(N)=O)[C@@H](O)[C@H](Oc2ccc3c(O)c(NC(=O)c4ccc(O)c(CC=C(C)C)c4)c(=O)oc3c2C)OC1(C)C [NOVOBIOCIN] |
| > 100 | > 100 |  |  |  | COc1ccc(-c2cn(-c3cc4ccc(O)c(C)c4oc3=O)nn2)cc1 |
| 25.2 | 39 |  |  |  | Cc1c(O)ccc2cc(-n3cc(-c4ccccc4)nn3)c(=O)oc12 |
| 42.4 | 50.8 |  |  |  | COc1cccc(-c2cc(-c3cn(-c4cc5ccc(OC(C)=O)c(C)c5oc4=O)nn3)ccc2OC)c1 |
| 76.1 | 50.4 |  |  |  | CC(=O)Oc1ccc2cc(-n3cc(-c4cc5ccccc5[nH]4)nn3)c(=O)oc2c1C |
| > 100 | > 100 |  |  |  | Cc1c(O)ccc2cc(-n3cc(-c4ccc(N(C)C)cc4)nn3)c(=O)oc12 |
| 40.8 | 76.4 |  |  |  | CC(=O)Oc1ccc2cc(-n3cc(-c4ccccc4)nn3)c(=O)oc2c1C |
| 64.4 | > 100 |  |  |  | CO[C@@H]1[C@@H](O)[C@@H](O)[C@H](Oc2ccc3cc(-n4cc(-c5ccccc5)nn4)c(=O)oc3c2C)OC1(C)C |
| 7.45 | 6.52 |  | Dose-dependent effect | Dose-dependent effect | CC(=O)Oc1ccc2cc(-n3cc(-c4c[nH]c5ccccc45)nn3)c(=O)oc2c1C |
